Test results published in ChEMBL document CHEMBL4330076, “Quinazolin-2,4-dione-Based Hydroxamic Acids as Selective Histone Deacetylase-6 Inhibitors for Treatment of Non-Small Cell Lung Cancer” (J Med Chem, 2019).

What was measured:
[1] = Drug uptake in C57BL/6 mouse kidney at 40 mg/kg, po administered via gavage by LC-MS/MS analysis; format: ADME, organism-based; details: in vivo
Histone deacetylase 8 = biological target: T1, Histone deacetylase 8 (Homo sapiens, UniProt Q9BY41); assay: Inhibition of human full-length recombinant HDAC8 expressed in baculovirus infected Sf9 insect cells using fluorogenic peptide RHKAcKAc as substrate after 2 hrs
T1 sequence (Q9BY41 whole entry): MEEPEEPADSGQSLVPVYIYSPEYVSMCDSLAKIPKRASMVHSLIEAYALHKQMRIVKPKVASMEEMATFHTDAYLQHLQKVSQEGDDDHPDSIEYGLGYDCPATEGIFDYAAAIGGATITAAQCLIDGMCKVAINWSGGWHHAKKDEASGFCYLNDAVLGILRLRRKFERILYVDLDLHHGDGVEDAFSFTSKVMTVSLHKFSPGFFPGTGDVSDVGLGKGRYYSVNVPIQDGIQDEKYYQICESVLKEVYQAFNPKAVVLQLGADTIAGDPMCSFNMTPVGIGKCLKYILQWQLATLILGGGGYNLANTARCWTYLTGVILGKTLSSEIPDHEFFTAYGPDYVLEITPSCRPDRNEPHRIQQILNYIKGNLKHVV

A549 [2] = assay: Cytotoxicity against human A549 cells after 72 hrs by MTT assay; format: functional, cell-based; details: A549, 72 h
Summary of the method: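 Human A549 lung cancer cells exposed to serial dilutions of inhibitor at 37 °C for 72 h. Cytotoxicity expressed as IC50.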

[3] = tested on: Lewis lung carcinoma cell line; assay: Cytotoxicity against mouse LL/2 cells after 72 hrs by MTT assay; format: functional, cell-based
[4] = tested on: Lewis lung carcinoma cell line; assay: Cytotoxicity against mouse LL/2 cells at 4 uM after 72 hrs by MTT assay relative to control; format: functional
Summary of the method: (§1)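 Mouse LL/2 cells treated with inhibitor alone or combined with paclitaxel for 3 days. Viability measured by MTT assay relative to untreated control.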

[5] = tested on: Lewis lung carcinoma cell line; assay: Cytotoxicity against mouse LL/2 cells at 4 uM after 72 hrs in presence of paclitaxel by MTT assay relative to control; format: functional; summary of the method: as §1
[6] = tested on: Lewis lung carcinoma cell line; assay: Potentiation of paclitaxel-induced cytotoxicity in mouse LL/2 cells assessed as combination index up to 10 uM after 72 hrs by Chou-Talalay method; format: functional
[7] = tested on: Lewis lung carcinoma cell line; assay: Induction of apoptosis in mouse LL/2 cells assessed as viable cells at 4 uM after 24 hrs by Annexin V/propidium iodide staining-based flow cytometric analysis (reference value: 82.3%); format: functional
[8] = tested on: Lewis lung carcinoma cell line; assay: Induction of apoptosis in mouse LL/2 cells assessed as early apoptotic cells at 4 uM after 24 hrs by Annexin V/propidium iodide staining-based flow cytometric analysis (reference value: 1.8%); format: functional
[9] = tested on: Lewis lung carcinoma cell line; assay: Induction of apoptosis in mouse LL/2 cells assessed as late apoptotic cells at 4 uM after 24 hrs by Annexin V/propidium iodide staining-based flow cytometric analysis (reference value: 8.7%); format: functional
[10] = tested on: Lewis lung carcinoma cell line; assay: Induction of apoptosis in mouse LL/2 cells assessed as necrotic cells at 4 uM after 24 hrs by Annexin V/propidium iodide staining-based flow cytometric analysis (reference value: 7.3%); format: functional
[11] = tested on: Lewis lung carcinoma cell line; assay: Induction of apoptosis in mouse LL/2 cells assessed as necrotic cells at 4 uM after 24 hrs in presence of paclitaxel by Annexin V/propidium iodide staining-based flow cytometric analysis (reference value: 7.3%); format: functional
A549 [12] = assay: Induction of apoptosis in human A549 cells assessed as late apoptotic cells at 4 uM after 24 hrs by Annexin V/propidium iodide staining-based flow cytometric analysis (reference value: 1.6%); format: functional
A549 [13] = assay: Induction of apoptosis in human A549 cells assessed as viable cells at 4 uM after 24 hrs in presence of paclitaxel by Annexin V/propidium iodide staining-based flow cytometric analysis (reference value: 96.2%); format: functional
A549 [14] = assay: Induction of apoptosis in human A549 cells assessed as early apoptotic cells at 4 uM after 24 hrs in presence of paclitaxel by Annexin V/propidium iodide staining-based flow cytometric analysis (reference value: 1.2%); format: functional
A549 [15] = assay: Induction of apoptosis in human A549 cells assessed as necrotic cells at 4 uM after 24 hrs in presence of paclitaxel by Annexin V/propidium iodide staining-based flow cytometric analysis (reference value: 1.1%); format: functional
[16] = tested on: Lewis lung carcinoma cell line; assay: Antitumor activity against mouse LL/2 cells implanted in C57BL/6 mouse assessed as tumor growth inhibition at 20 mg/kg, po qd administered for 21 consecutive days co-administered with paclitaxel at 10 mg/kg, ip qd administered for 5 days relative to control; format: functional
[17] = AUC (0 to 24 hrs) in C57BL/6 mouse liver at 40 mg/kg, po administered via gavage by LC-MS/MS analysis; format: ADME, organism-based; parameters: dose 40 mg/kg, time < 24 hr, route oral; details: in vivo
[18] = AUC (0 to 24 hrs) in C57BL/6 mouse kidney at 40 mg/kg, po administered via gavage by LC-MS/MS analysis; format: ADME, organism-based; parameters: time < 24 hr, dose 40 mg/kg, route oral; details: in vivo
[19] = AUC (0 to 24 hrs) in C57BL/6 mouse plasma at 40 mg/kg, po administered via gavage by LC-MS/MS analysis; format: ADME, organism-based; parameters: time < 24 hr, dose 40 mg/kg, route oral; details: in vivo
[20] = Ratio of compound AUC (0 to 24 hrs) to ACY-1215 AUC (0 to 24 hrs) in C57BL/6 mouse liver at 40 mg/kg, po administered via gavage by LC-MS/MS analysis; format: ADME, organism-based; details: in vivo
[21] = Drug uptake in C57BL/6 mouse liver at 40 mg/kg, po administered via gavage by LC-MS/MS analysis; format: ADME, organism-based; details: in vivo
[22] = Drug uptake in C57BL/6 mouse plasma at 40 mg/kg, po administered via gavage by LC-MS/MS analysis; format: ADME, organism-based; details: in vivo
[23] = Drug uptake in C57BL/6 mouse lung at 40 mg/kg, po administered via gavage co-administered with paclitaxel at 10 mg/kg, ip by LC-MS/MS analysis; format: ADME, organism-based; details: in vivo
[24] = Drug uptake in C57BL/6 mouse liver at 40 mg/kg, po administered via gavage co-administered with paclitaxel at 10 mg/kg, ip by LC-MS/MS analysis; format: ADME, organism-based; details: in vivo
[25] = Drug uptake in C57BL/6 mouse kidney at 40 mg/kg, po administered via gavage co-administered with paclitaxel at 10 mg/kg, ip by LC-MS/MS analysis; format: ADME, organism-based; details: in vivo
[26] = Drug uptake in C57BL/6 mouse plasma at 40 mg/kg, po administered via gavage co-administered with paclitaxel at 10 mg/kg, ip by LC-MS/MS analysis; format: ADME, organism-based; details: in vivo
[27] = Ratio of drug uptake in C57BL/6 mouse liver at 40 mg/kg, po administered via gavage co-administered with paclitaxel at 10 mg/kg, ip by LC-MS/MS analysis to drug uptake in C57BL/6 mouse liver at 40 mg/kg, po administered via gavage by LC-MS/MS analysis; format: ADME, organism-based; details: in vivo
[28] = Drug metabolism in C57BL/6 mouse liver assessed as hydroxylated metabolite formation at 40 mg/kg, po administered via gavage by LC-MS/MS analysis; format: ADME, organism-based; details: in vivo
[29] = Drug metabolism in C57BL/6 mouse lung assessed as hydrolysis metabolite formation at 40 mg/kg, po administered via gavage by LC-MS/MS analysis; format: ADME, organism-based; details: in vivo
[30] = Drug metabolism in C57BL/6 mouse kidney assessed as hydrolysis metabolite formation at 40 mg/kg, po administered via gavage by LC-MS/MS analysis; format: ADME, organism-based; details: in vivo

Work on `O=C(NO)c1ccc(Cn2c(=O)n(CCc3ccccc3)c(=O)c3ccccc32)cc1` yielded a Drug uptake [1] of 130 ng/g, an IC50 (Histone deacetylase 8) of 309 nM and an IC50 (A549 [2]) of 7.87 µM. The IC50 [3] was 7.87 µM, the Activity [4] was 10% and the Activity [5] was 80 - 90%. It also gave a CI [6] of less than 1, an Activity [7] of 85.8% and an Activity [8] of 1.5%. The Activity [9] was 10.4%, the Activity [10] was 2.3% and the Activity [11] was 5.3%. It also gave an Activity (A549 [12]) of 0.7%, an Activity (A549 [13]) of 92.7% and an Activity (A549 [14]) of 5.4%. For the same compound, the Activity (A549 [15]) was 0.5%, the TGI [16] was 67.5% and the AUC [17] was 6395 ng·h/g. For the same compound, the AUC [18] was 1903 ng·h/g, the AUC [19] was 71 ng·h/g and the “Ratio AUC” value [20] was 4.4. For the same compound, the Drug uptake [21] was 782 ng/g, the Cp [22] was 13 ng/mL and the Drug uptake [23] was 331 ng/g. It also gave a Drug uptake [24] of 719 ng/g, a Drug uptake [25] of 392 ng/g and a Cp [26] of 160 ng/mL. For the same compound, the Ratio [27] was 0.9, the Drug metabolism [28] was “Metabolite_Notdetected” and the Drug metabolism [29] was “Metabolite_Detected”. The Drug metabolism [30] was “Metabolite_Detected”.
